High-throughput results from PubChem.
core dimer inh – HCV core protein dimerization inhibition | TR-FRET GST/Flag-core106 dimerization, 1536-well | inhibition, % at 5 µM | 300,000 compounds, 0.33% hits | AID 1899;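 active means inhibition above the mean of all tested compounds plus 3 SD, set per screening campaign, cut at about 45% in these data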
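Assay system: GST-tagged and Flag-tagged HCV core protein residues 1-106 / Times: compound-protein-antibody incubation 4 h at 22.5 °C / Signal: time-resolved FRET, ex 340 nm, em 617 and 671 nm / Evaluation: % inhibition based on acceptor/donor emission ratio / Benchmarks: wells lacking GST-core106 and wells with excess unlabelled core106 / Repeats: singlicate, one well per compound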
PP5 primary – blocks human protein phosphatase 5 activity; 320,000 compounds, 0.18% hits; inhibition, % at 6.7 µM; purified PP5c, OMFP substrate fluorescence; P53041;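 active means inhibition above the campaign's mean inhibition across all tested compounds plus 3 SD, cut at about 9.5% in these data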;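 further: 0% = DMSO only and 100% = 100 µM cantharidin control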
NadD inh – NadD (S. aureus) enzyme inhibition; purified NadD enzyme, colorimetric absorbance read-out; inhibition, % at 20 µM; 360,000 compounds, 0.78% hits; in the data active means inhibition above about 26%
PP1 inh – counter-screen for PP5 inhibitors: inhibitors of human PP1-alpha. AID 2235. inhibition, % at 6.7 µM. 320,000 compounds, 0.9% hits. P62136. purified PP1alpha, OMFP fluorescence;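 active means inhibition above the mean inhibition of all tested compounds plus 3 SD, computed separately for each screening campaign, cut at about 15% in these data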
Target sequence (P62136 whole entry, looked up): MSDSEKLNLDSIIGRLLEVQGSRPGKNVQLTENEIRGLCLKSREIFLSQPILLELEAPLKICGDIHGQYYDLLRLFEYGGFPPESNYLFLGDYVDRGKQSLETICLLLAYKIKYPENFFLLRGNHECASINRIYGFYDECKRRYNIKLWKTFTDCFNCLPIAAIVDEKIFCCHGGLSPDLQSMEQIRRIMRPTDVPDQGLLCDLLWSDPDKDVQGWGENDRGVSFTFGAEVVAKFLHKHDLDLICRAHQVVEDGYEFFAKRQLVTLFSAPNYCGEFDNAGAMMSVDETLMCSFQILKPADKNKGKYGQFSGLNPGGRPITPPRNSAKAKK
Myeloid diff 2 – promotes myeloid progenitor differentiation | ER-HoxA9 myeloid progenitors, lysozyme-GFP differentiation, flow cytometry | calls only at 10 µM | 360,000 compounds, 1% hits | AID 624256;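 active means normalized GFP-positive differentiation at or above the plate's own cutoff, the solvent-only control mean plus 3 SD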;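 further: cells exposed to compound for four days before flow analysis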
CTSL1 counter – cathepsin L1 inhibition, PFM18AAP counter-screen | recombinant F. hepatica cathepsin L1, Z-Leu-Arg-MCA fluorescence | inhibition, % at 5.96 µM | 300,000 compounds, 0.49% hits;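 active means inhibition above the mean of all tested compounds plus 3 SD, set per screening campaign, cut at about 17% in these data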;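 further: 0% = plate median of test compound wells and 100% = 1 µM Z-Phe-Ala-diazomethylketone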
Myeloid diff CP1 – promotes myeloid progenitor differentiation; 2,300 compounds, 2% hits; shares compounds with Myeloid diff 2; calls only; ER-HoxA9 myeloid progenitors, GFP/Mac1 double-positive flow; AID 651706;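 active means share of green or green-and-red cells above 9 and 9% in run 1 or 4 and 3% in run 2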
GFP autofluor – counter-screen for myeloid differentiation promoters: compound fluorescence | shares compounds with Myeloid diff 2 | ER-HoxA9 myeloid progenitors, no estrogen, GFP autofluorescence flow cytometry; vehicle wells 0%, positive control 100% | fluorescence response, % (no concentration beside the values) | 2,300 compounds, 7.4% hits | AID 651707;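 active means over 5% cells positive for green fluorescent reporter, or over 2% positive for both it and APC stain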;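 further: range taken on the double positive population between DMSO and positive control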
Active calls of the source: *; i = inactive; nt = no result shown; + = active, no number. This is a sample that favours compounds with a hit; in the whole collection about 3.1% have one here.

SMILES	core dimer inh	PP5 primary	NadD inh	PP1 inh	Myeloid diff 2	CTSL1 counter	Myeloid diff CP1	GFP autofluor
OCC[C@H]1C[C@H](O)[C@@H](O)[C@]2(OCCc3ccccc32)O1	0	0	-4	0	i	-2	nt	nt
CCOC(=O)c1ccc(NC(=O)CN2CCc3ccccc3C2)cc1	-5	3	3	0	i	0	i	2
CC(C)(C)C(=O)Nc1ccc(-c2cn3ccsc3n2)cc1	-1	1	2	0	i	2	i	0
O=C(c1ccco1)N1CCN(S(=O)(=O)c2ccc(F)cc2)CC1	2	-1	-8	-2	i	-2	nt	nt
O=C(c1cc(-c2ccccc2Cl)nc2ccccc12)N1CCN(c2ccccn2)CC1	nt	nt	-1	nt	i	nt	i	4
CC(=O)c1cccc(NC(=O)C(C)OC(=O)C2=NNC(=O)CC2)c1 (stereo not drawn)	nt	nt	-4	nt	i	nt	nt	nt
Cc1nnc(N2C(=O)C(O)=C(C(=O)c3ccco3)C2c2cccc([N+](=O)[O-])c2)s1 (stereo not drawn)	4	-2	2	-1	i	5	nt	nt
O=C1Nc2ccc(Br)cc2C1(O)c1ccccc1 (stereo not drawn)	-14	0	3	-4	nt	9	nt	nt
O=Cc1sc(Nc2ccccc2)nc1Cl	11	-5	-6	-4	+	8	i	52*
COC(=O)c1ccccc1NC(=O)C1CC=CCC1C(=O)O (stereo not drawn)	2	2	1	-1	i	1	i	0
CNC(=O)C(Sc1ccccc1)c1ccccc1 (stereo not drawn)	-3	1	0	-5	i	-4	nt	nt
CCOC(=O)C(=CNc1cc(C)nn1-c1ccccc1)C(=O)OCC	3	3	-1	0	i	8	i	0
O=C1c2ccccc2[C@@H]2C[C@H](NC34CC5CC(CC(C5)C3)C4)[C@@H](O)CCN12	nt	nt	-5	nt	i	nt	nt	nt
O=C(CCCOc1ccc(Cl)cc1Cl)NCCCn1ccnc1	0	3	0	-4	i	-1	nt	nt
COc1ccccc1C(=O)NC(CCSC)C(=O)Nc1ccc(C)c(S(=O)(=O)N2CCOCC2)c1 (stereo not drawn)	nt	nt	-3	nt	i	nt	nt	nt
C#CCOCCOCCOCCNc1nc(N2CCN(C(=O)[C@H](Cc3ccc(O)cc3)n3cc([C@@H](N)CC(C)C)nn3)CC2)nc(N2CCN(C(=O)[C@H](Cc3cc4ccccc4[nH]3)n3cc([C@@H](N)CC(C)C)nn3)CC2)n1	-4	1	nt	11	nt	12	nt	nt
Cc1ccc(-n2ncc(-c3nnc(SCC(=O)NC4CCCC4)o3)c2N)cc1C	-3	-1	-8	1	i	3	i	0
O=C(C1=C[C@H](c2ccc(Br)cc2)C[C@H](OCCCCO)O1)N1CCOCC1	10	-2	-3	-4	i	0	nt	nt
Cc1nn(-c2ccccc2)c(C)c1C(=O)OCC(=O)Nc1ccccc1Cl	nt	nt	3	nt	i	nt	nt	nt
CC(=O)C1=C(O)C(=O)N(c2ccc(O)cc2)C1c1ccc(Cl)cc1 (stereo not drawn)	4	1	4	5	i	-1	nt	nt
COc1ccc(/C=N/NC(=O)c2ccc(C)cc2)cc1CN1CCN(c2ccc(F)cc2)CC1	8	-1	6	1	i	0	nt	nt
COc1ccc(-c2cc(NC=O)c3ncc(-c4cccc(C(F)(F)F)c4)n3c2)c(OC)c1	nt	nt	18	nt	+	nt	i	0
COCCNC(=O)c1cccc(NC(=O)C2=C(C)OCCS2)c1	-10	-1	-1	0	nt	6	nt	nt
CCn1c2ccccc2c2cc(N=C3SC(CC(=O)Nc4ccccc4OC)C(=O)N3C)ccc21 (stereo not drawn)	22	0	28	-3	+	5	i	0
CC(C)CNC(=O)NC(=O)COc1ncnc2sccc12	-2	2	1	0	+	1	i	0
SMILES	core dimer inh	PP5 primary	NadD inh	PP1 inh	Myeloid diff 2	CTSL1 counter	Myeloid diff CP1	GFP autofluor
Cc1ccc2[nH]c(CCN(C)C)c(CN3CCOCC3)c2c1	nt	0	-1	-1	i	nt	i	0
CCCc1nc2c3ccccc3ccn2c1Cc1ccc(OC)cc1C	nt	nt	3	nt	+	nt	+	1
O=C(O)CCNS(=O)(=O)c1ccc(Oc2ccccc2)cc1	0	2	-2	-5	i	-2	i	0
Cc1cc(C(=O)CN2C(=O)CCC2=O)c(C)n1Cc1ccccc1	12	4	0	1	+	-1	i	0
CCCCN(C(=O)CCCSc1nc2ccccc2[nH]1)c1c(N)n(Cc2ccccc2)c(=O)[nH]c1=O	2	1	2	-2	i	0	nt	nt
CCN(C[C@H]1N[C@@](CC)(C(=O)OC)[C@H]2C(=O)N(Cc3ccccc3)C(=O)[C@@H]12)S(=O)(=O)c1ccc(OC)cc1	nt	nt	-2	nt	i	nt	i	0
CN(CC(=O)Nc1ccc(F)cc1)C(=O)CN1C(=O)NC2(CCCc3ccccc32)C1=O (stereo not drawn)	-5	0	1	-2	i	-4	nt	nt
COc1ccc(-n2c(SCC(=O)Nc3cc(C)on3)nc3ccccc3c2=O)cc1Cl	2	2	5	2	i	2	i	0
Cc1onc(-c2ccccc2Cl)c1C(=O)N1C=CC(C(F)(F)Cl)=NCC1	1	0	-5	-3	+	0	i	0
Cc1ccc2cccc(NC(=S)NC(=O)c3ccccc3)c2n1	9	6	-2	1	i	2	i	1
COc1ccc(S(=O)(=O)N2CCOCC2)cc1NC(=O)CCCOc1ccc(Cl)cc1C	nt	5	-1	1	i	nt	nt	nt
N/C(Cc1cccc2ccccc12)=N\OC(=O)COc1ccccc1	3	2	3	0	i	-16	i	0
CCOC(=O)C1CN(C(=O)OCC)CC1=NNC(N)=O (stereo not drawn)	nt	nt	-1	nt	i	nt	nt	nt
COc1ccc(CN(C(=O)CN2C(=O)COc3ccccc32)C2CCCC2)c(OC)c1	10	5	-6	1	i	3	i	0
COc1ccc(C2N(c3ccc(C)cc3)CCN2c2ccc(C)cc2)cc1O	4	3	1	-1	i	1	i	0
O=C(COC(=O)c1cccc(C(F)(F)F)c1)NC(=O)NC1CCCC1	nt	nt	-4	nt	i	nt	nt	nt
CCOC(=O)Cn1c2c(c(=N)c3ccccc31)CCC2	1	-1	-4	0	+	11	i	0
CCCCn1c(SC(C)C(=O)c2ccc(OC)cc2)nc2cc(S(N)(=O)=O)ccc21 (stereo not drawn)	0	3	-2	-3	i	3	nt	nt
CCCCn1c(-c2cccnc2)nc2cc3[nH]c(=O)c(C(C)C)nc3cc21	8	1	8	10	i	3	nt	nt
COc1cc(CN2CCN(CC3CC3)CC2CCO)cc(OC)c1 (stereo not drawn)	-13	3	-9	1	i	9	nt	nt
O=C(O)c1ccc(NC2=C/C(=N/S(=O)(=O)c3cccs3)c3ccccc3C2=O)cc1	nt	nt	-2	nt	i	nt	nt	nt
O=C(O)c1cccnc1Nc1ccc(Cl)cc1	-5	0	-10	-3	+	-4	+	0
